Molecules are shown by their SMILES.

Data set [1] relates to Bacteria. Nature of the data set: Inhibition of bacterial IMP1 at 10 uM using CENTA as substrate by UV/Vis multi-plate spectrophotometric method relative to control.
Data set [2] deals with Metallo-beta-lactamase type 2 (Aeromonas hydrophila) (UniProt P26918). Nature of the data set: Competitive inhibition of Aeromonas hydrophila recombinant CphA expressed in Escherichia coli BL21(DE3) using meropenem as substrate by UV/Vis multi-plate spectrophotometric method.
Chain of Metallo-beta-lactamase type 2 (Aeromonas hydrophila) (P26918 whole entry): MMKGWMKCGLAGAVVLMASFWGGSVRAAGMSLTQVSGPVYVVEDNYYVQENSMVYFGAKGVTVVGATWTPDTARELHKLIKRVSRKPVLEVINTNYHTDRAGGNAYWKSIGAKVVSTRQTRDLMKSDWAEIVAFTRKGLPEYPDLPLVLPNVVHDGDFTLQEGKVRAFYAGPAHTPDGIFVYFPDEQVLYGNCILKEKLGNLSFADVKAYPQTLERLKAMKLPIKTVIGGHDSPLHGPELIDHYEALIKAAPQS
Data set [3] has as its system Escherichia coli. In words: Growth inhibition of Escherichia coli BL21(DE3) expressing Aeromonas hydrophila CphA. In kind it is organism-based. To be noted: in vivo.
Data set [4] concerns Bacteria. In words: Inhibition of bacterial IMP1 expressed in Escherichia coli BL21(DE3) assessed as decrease in meropenem MIC at 30 uM after overnight incubation relative to control. The essentials:
(§1)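 Meropenem MICs (µg/mL) measured for E. coli BL21 cultures expressing IMP-1, CphA or AIM-1. Each strain was tested with no inhibitor (blank) and with the test compound at 30 µM. Change in sensitivity is expressed as the reduction of the meropenem MIC relative to the blank.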

Data set [5] deals with Bacteria. Nature of the data set: Uncompetitive inhibition of bacterial IMP1 using CENTA as substrate by UV/Vis multi-plate spectrophotometric method.
The subject of data set [6] is Escherichia coli. In words: Growth inhibition of Escherichia coli BL21(DE3) expressing Pseudomonas aeruginosa AIM1. Conditions: in vivo. Type of data set: organism-based.
For data set [7], the target named is T1, Metallo-beta-lactamase AIM-1 (Pseudomonas aeruginosa) (UniProt B5DCA0).
T1 sequence (whole entry): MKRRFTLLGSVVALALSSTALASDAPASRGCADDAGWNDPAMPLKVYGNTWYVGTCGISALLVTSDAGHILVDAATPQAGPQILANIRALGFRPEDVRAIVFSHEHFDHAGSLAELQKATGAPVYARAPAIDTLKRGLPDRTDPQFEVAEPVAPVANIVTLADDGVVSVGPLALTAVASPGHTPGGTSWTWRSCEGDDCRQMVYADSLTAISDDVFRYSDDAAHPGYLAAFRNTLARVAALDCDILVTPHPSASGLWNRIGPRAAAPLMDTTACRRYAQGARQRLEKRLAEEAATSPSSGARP
In words: Competitive inhibition of Pseudomonas aeruginosa recombinant AIM1 expressed in Escherichia coli BL21(DE3) using cefuroxime as substrate by UV/Vis multi-plate spectrophotometric method.

The subject of data set [8] is Bacteria. Nature of the data set: Competitive inhibition of bacterial IMP1 using CENTA as substrate by UV/Vis multi-plate spectrophotometric method.
The target in data set [9] is T1, Metallo-beta-lactamase AIM-1 (Pseudomonas aeruginosa). In words: Uncompetitive inhibition of Pseudomonas aeruginosa recombinant AIM1 expressed in Escherichia coli BL21(DE3) using cefuroxime as substrate by UV/Vis multi-plate spectrophotometric method.
Data set [10] addresses Metallo-beta-lactamase type 2 (Aeromonas hydrophila) (UniProt P26918). In words: Inhibition of Aeromonas hydrophila CphA expressed in Escherichia coli BL21(DE3) assessed as decrease in meropenem MIC at 30 uM after overnight incubation relative to control. The method in brief: as §1
Data set [11] concerns Escherichia coli. In words: Growth inhibition of Escherichia coli BL21(DE3) expressing bacterial IMP1. Type of data set: organism-based. To be noted: in vivo.
Data set [12] concerns the target Metallo-beta-lactamase type 2 (Aeromonas hydrophila) (UniProt P26918). Nature of the data set: Uncompetitive inhibition of Aeromonas hydrophila recombinant CphA expressed in Escherichia coli BL21(DE3) using meropenem as substrate by UV/Vis multi-plate spectrophotometric method.
Data set [13] has as its target T1, Metallo-beta-lactamase AIM-1 (Pseudomonas aeruginosa). In words: Inhibition of Pseudomonas aeruginosa AIM1 expressed in Escherichia coli BL21(DE3) assessed as decrease in meropenem MIC at 30 uM after overnight incubation relative to control. The method in brief: as §1
The target is the same in data set [14]. In words: Inhibition of Pseudomonas aeruginosa recombinant AIM1 expressed in Escherichia coli BL21(DE3) assessed as potentiation of meropenem-mediated antibacterial activity by measuring meropenem MIC at 30 uM after overnight incubation (reference value: 2 ug/ml). The method in brief:
as §1

Data set [15] has as its system Bacteria. Nature of the data set: Inhibition of bacterial IMP1 expressed in Escherichia coli BL21(DE3) assessed as potentiation of meropenem-mediated antibacterial activity by measuring meropenem MIC at 30 uM after overnight incubation (reference value: 1 ug/ml). The method in brief:
as §1

The target of data set [16] is Metallo-beta-lactamase type 2 (Aeromonas hydrophila) (UniProt P26918). In words: Inhibition of Aeromonas hydrophila CphA expressed in Escherichia coli BL21(DE3) assessed as potentiation of meropenem-mediated antibacterial activity by measuring meropenem MIC at 30 uM after overnight incubation (reference value: 1 ug/ml). The method in brief: as §1
Data set [17] is described as follows: Drug metabolism assessed as bacterial IMP1-mediated N-(1-Benzyl-3-cyano-4,5-diphenyl-1H-pyrrol-2-yl)benzamide formation by ESI-MS method. In kind it is ADME. To be noted: bacteria.

The term inhibition denotes the percentage by which the read-out fell short of the control. A higher inhibition goes with strong suppression. As for `CCCCCCCCCCCCCC(=O)Nc1c(C#N)c(-c2ccccc2)c(-c2ccccc2)n1Cc1ccccc1`, in the data set with Bacteria [1], the inhibition stood at 8.2%.
The same measure, in the same setting: then `N#Cc1c(-c2ccccc2)c(-c2ccccc2)n(CCCCc2ccccc2)c1N`, with 8.7%.
Same read-out and setting: under `N#Cc1c(-c2ccco2)c(-c2ccco2)n(Cc2ccccc2)c1N` stands 23.2%.
Still for that read-out and setting: under `CCCC(=O)N(C(=O)CCC)c1c(C#N)c(-c2ccccc2)c(-c2ccccc2)n1Cc1ccccc1` stands 17.1%; under `N#Cc1c(-c2ccccc2)c(-c2ccccc2)n(Cc2ccccc2)c1N1C(=O)c2ccccc2C1=O`, 20.3%.
In the case of `CCCC(=O)Nc1c(C#N)c(-c2ccccc2)c(-c2ccccc2)n1Cc1ccccc1`, in the data set on Bacteria [1], the inhibition turned out to be 21%.
The same measure, in the same setting: then `N#Cc1c(-c2ccccc2)c(-c2ccccc2)n(CCc2ccccc2)c1N`, with 4.8%.
As to `N#Cc1c(-c2ccccc2)c(-c2ccccc2)n(Cc2ccccc2)c1NC(=O)c1ccccc1`, the Kic in data set [2] worked out at 11 µM; in data set [7] it was 1.6 µM; with Bacteria [8], 10.7 µM. Besides, the “growth inhibition (GI)” value with Escherichia coli [3], in the data set with Escherichia coli [6] and in the data set with Escherichia coli [11] was “Non-Toxic” in each case. Also, the fold change (FC) in the data set with Bacteria [4] came to 20; in data set [10], 40; in [13], 20. For the same compound, the Kiuc in the data set with Bacteria [5] stood at 4.3 µM; in [9], 13 µM; in [12], 9 µM. In addition, the inhibition in the data set with Bacteria [1] turned out to be 50.9%.
`N#Cc1c(-c2ccccc2)c(-c2ccccc2)n(-c2ccccc2)c1N` yielded an inhibition with Bacteria [1] of 0%.
On the same count and under the same terms, under `N#Cc1c(-c2ccccc2)c(-c2ccccc2)n(Cc2ccccc2)c1NC(=O)C1CCCCC1` stands 23.3%.
`N#Cc1c(-c2ccccc2)c(-c2ccccc2)n(Cc2ccccc2)c1NC(=O)c1ccc(C(=O)c2ccccc2)cc1`: the Kic in data set [2] was 872 µM. Moreover, the “growth inhibition (GI)” value in the data set with Escherichia coli [3], in the data set on Escherichia coli [6] and in the data set on Escherichia coli [11] was “Non-Toxic” in each case. Also, the Kiuc came out at 1.52 µM in the data set on Bacteria [5] and 161 µM in data set [12]. The values for the MIC (in data set [14]; with Bacteria [15]; in [16]) were 0.75 µg/mL, 0.5 µg/mL and 0.75 µg/mL, respectively. In the data set on Bacteria [1], this compound displayed an inhibition of 44.3%.
As to `NC(=O)c1c(-c2ccccc2)c(-c2ccccc2)n(Cc2ccccc2)c1N`, in the data set with Bacteria [1], the inhibition is 0%.
On to `N#Cc1c(-c2ccccc2)c(-c2ccccc2)n(Cc2ccccc2)c1NC(=O)c1ccc([N+](=O)[O-])cc1`, for which the “growth inhibition (GI)” value in the data set on Escherichia coli [3], in the data set with Escherichia coli [6] and in the data set with Escherichia coli [11] was “Non-Toxic” throughout. The MIC worked out at 0.5 µg/mL in data set [14], 0.25 µg/mL in the data set on Bacteria [15] and 0.75 µg/mL in [16]. The figures for the Kic (in data set [7]; in the data set with Bacteria [8]) were 10.9 µM and 1.24 µM, respectively. In addition, the Kiuc in data set [9] came out at 47 µM. For the same compound, the inhibition in the data set with Bacteria [1] was determined as 36.9%.
`N#Cc1c(-c2ccccc2)c(-c2ccccc2)n(Cc2ccccc2)c1N(C(=O)c1ccc([N+](=O)[O-])cc1)C(=O)c1ccc([N+](=O)[O-])cc1`: the inhibition in the data set with Bacteria [1] turned out to be 20.2%.
Still for that read-out and setting: then `CC(=O)Nc1c(C#N)c(-c2ccccc2)c(-c2ccccc2)n1Cc1ccccc1`, with 16.1%.
In the data set with Bacteria [1], `Cc1c(C#N)c(N)n(Cc2ccccc2)c1C` came in with an inhibition of 2.3%.
For the compound `N#Cc1c(-c2ccccc2)c(-c2ccccc2)n(Cc2ccccc2)c1N`, the Kic in data set [2] was 52 µM; in [7], 2.2 µM; in the data set on Bacteria [8], 21 µM. The “growth inhibition (GI)” value in the data set on Escherichia coli [3], in the data set on Escherichia coli [6] and with Escherichia coli [11] was “Non-Toxic” each time. The MIC in data set [14] was 0.25 µg/mL; with Bacteria [15], 0.5 µg/mL; in data set [16] it was 0.047 µg/mL. The Kiuc in data set [9] stood at 12.5 µM; in data set [12], 5.5 µM. In the data set with Bacteria [1], this compound yielded an inhibition of 26%.
`CCCCCCCCCCCCCC(=O)N(C(=O)CCCCCCCCCCCCC)c1c(C#N)c(-c2ccccc2)c(-c2ccccc2)n1Cc1ccccc1` showed an inhibition with Bacteria [1] of 14.3%.
`Nc1c(-c2nnn[nH]2)c(-c2ccccc2)c(-c2ccccc2)n1Cc1ccccc1` came in with an inhibition with Bacteria [1] of 8.7%.
Still for that read-out and setting: then `COc1ccc(Cn2c(N)c(C#N)c(-c3ccccc3)c2-c2ccccc2)cc1`, with 20.1%; and `CC(=O)N(C(C)=O)c1c(C#N)c(-c2ccccc2)c(-c2ccccc2)n1Cc1ccccc1`, with 18.6%.
The same measure, in the same setting: under `N#Cc1c(N)[nH]c(-c2ccccc2)c1-c1ccccc1` stands 12%.
`Cc1cc(C)cc(C(=O)Nc2c(C#N)c(-c3ccccc3)c(-c3ccccc3)n2Cc2ccccc2)c1`: in the data set on Bacteria [5], the Kiuc is 7.8 µM. The compound further displayed a Kic in the data set with Bacteria [8] of 20.2 µM. The inhibition in the data set with Bacteria [1] was 32.3%.
`N#Cc1c(-c2ccccc2)c(-c2ccccc2)n(CCCc2ccccc2)c1N` yielded an inhibition in the data set with Bacteria [1] of 4.1%.
As for `Cc1cc(C)cc(C(=O)N(C(=O)c2cc(C)cc(C)c2)c2c(C#N)c(-c3ccccc3)c(-c3ccccc3)n2Cc2ccccc2)c1`, in the data set with Bacteria [1], the inhibition is 13.3%.
In the data set on Bacteria [5], `N#Cc1c(-c2ccccc2)c(-c2ccccc2)n(Cc2ccccc2)c1N(C(=O)c1ccccc1)C(=O)c1ccccc1` returned a Kiuc of 55 µM. For the same compound, the Kic with Bacteria [8] is 468 µM. Also, in data set [17], the Drug metabolism entry is reported as “Metabolite_Notdetected”. In the data set on Bacteria [1], this compound returned an inhibition of 48%.
In the data set on Bacteria [5], `N#Cc1c(-c2ccccc2)c(-c2ccccc2)n(Cc2ccccc2)c1NC(=O)c1cccc([N+](=O)[O-])c1` registered a Kiuc of 3.3 µM. In the data set with Bacteria [8], this compound registered a Kic of 23.7 µM. This compound also returned an inhibition in the data set with Bacteria [1] of 48.7%.

The values are drawn from ChEMBL document CHEMBL4118069, “Structure-activity relationship study and optimisation of 2-aminopyrrole-1-benzyl-4,5-diphenyl-1H-pyrrole-3-carbonitrile as a broad spectrum metallo-β-lactamase inhibitor” (Eur J Med Chem, 2017).
